# Experimental data published in ChEMBL document CHEMBL1141083, “Development of human calcitonin gene-related peptide (CGRP) receptor antagonists. 1. Potent and selective small molecule CGRP antagonists. 1-[N2-[3,5-dibromo-N-[[4-(3,4-dihydro-2(1H)-oxoquinazolin-3-yl)-1-piperidinyl]carbonyl]-D-tyrosyl]-l-lysyl]-4-(4-pyridinyl)piperazine: the first CGRP antagonist …” (J Med Chem, 2005).
# Molecular target: T1, Calcitonin gene-related peptide type 1 receptor (Homo sapiens, UniProt O60894+Q16602)
# Assay: Affinity against human calcitonin gene related peptide receptor (1 uM) expressed in SK-N-MC cells using [125I]-CGRP as radioligand after 180 minutes of incubation at pH 7.40
# Type: cell-based
# Conditions: not given
# Outline: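 SK-N-MC cell membranes, frozen at -80 °C in Tris/BSA/bacitracin buffer, then diluted 1:10 in assay buffer (50 mM Tris, 150 mM NaCl, 5 mM MgCl2, 1 mM EDTA, pH 7.40). Filtered, gamma counted, nonspecific binding with 1 μM human α-CGRP. IC50 by one-site nonlinear regression; at least three experiments in triplicate.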
# T1 sequence (Q16602 whole entry, one chain of several): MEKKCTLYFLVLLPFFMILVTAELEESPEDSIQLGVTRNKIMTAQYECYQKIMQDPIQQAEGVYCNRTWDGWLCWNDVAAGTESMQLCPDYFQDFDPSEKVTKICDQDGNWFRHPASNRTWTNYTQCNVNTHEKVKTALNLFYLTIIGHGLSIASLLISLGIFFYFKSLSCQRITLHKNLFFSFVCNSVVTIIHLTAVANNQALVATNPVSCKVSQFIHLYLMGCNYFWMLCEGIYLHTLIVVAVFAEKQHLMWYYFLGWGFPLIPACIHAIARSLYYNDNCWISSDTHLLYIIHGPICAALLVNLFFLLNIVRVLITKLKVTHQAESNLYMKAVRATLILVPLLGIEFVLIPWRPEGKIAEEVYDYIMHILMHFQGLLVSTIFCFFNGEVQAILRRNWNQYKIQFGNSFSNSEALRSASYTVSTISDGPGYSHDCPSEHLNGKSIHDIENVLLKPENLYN
row,SMILES,IC50 [nM]
1,NCCCC[C@@H](NC(=O)[C@H](Cc1cc(Br)c(N)c(Br)c1)NC(=O)CCCc1ccccc1)C(=O)NCCc1ccccc1,40000
2,NCCCC[C@@H](NC(=O)[C@@H](Cc1cc(Br)c(O)c(Br)c1)NC(=O)CCCc1ccccc1)C(=O)NCCc1ccccc1,> 300000
3,NCCCC[C@@H](NC(=O)[C@H](Cc1cc(Br)c(N)c(Br)c1)NC(=O)CCCc1ccccc1)C(=O)Nc1ccccc1,50000
4,NCCCC[C@@H](NC(=O)[C@H](Cc1cc(Br)c(N)c(Br)c1)NC(=O)CCCc1ccccc1)C(=O)N1CCN(c2ccccc2)CC1,> 300000
5,NCCCC[C@@H](NC(=O)[C@H](Cc1cc(Br)c(N)c(Br)c1)NC(=O)CCc1ccccc1)C(=O)NCCc1ccccc1,196000
6,NCCCC[C@H](NC(=O)[C@@H](Cc1cc(Br)c(O)c(Br)c1)NC(=O)CCCc1ccccc1)C(=O)NCCc1ccccc1,> 300000
7,NCCCC[C@@H](NC(=O)[C@H](Cc1cc(Br)c(O)c(Br)c1)NC(=O)N1CCC(N(C(N)=O)c2ccccc2)CC1)C(=O)N1CCN(c2ccncc2)CC1,4.7
8,NCCCC[C@@H](NC(=O)[C@H](Cc1cc(Br)c(N)c(Br)c1)NC(=O)CCCc1ccccc1)C(=O)N1CCNCC1,> 300000
9,NCCCC[C@H](NC(=O)[C@H](Cc1cc(Br)c(O)c(Br)c1)NC(=O)CCCc1ccccc1)C(=O)NCCc1ccccc1,> 300000

# Further lines, results first:
row,IC50 [nM],SMILES
1,17000,NCCCC[C@@H](NC(=O)[C@H](Cc1cc(Br)c(O)c(Br)c1)NC(=O)CCCc1ccccc1)C(=O)NCCc1ccccc1
2,13000,COc1ccccc1CCNC(=O)N[C@@H](Cc1cc(Br)c(O)c(Br)c1)C(=O)N[C@H](CCCCN)C(=O)NCCc1ccccc1
3,10300,NCCCC[C@@H](NC(=O)[C@H](Cc1cc(Br)c(N)c(Br)c1)NC(=O)CCCc1ccccc1)C(=O)N1CCN(c2ccncc2)CC1
4,1000,COc1ccccc1CCNC(=O)N[C@@H](Cc1cc(Br)c(O)c(Br)c1)C(=O)N[C@H](CCCCN)C(=O)N1CCN(c2ccncc2)CC1
5,250,COc1ccccc1C1CCN(C(=O)N[C@@H](Cc2cc(Br)c(O)c(Br)c2)C(=O)N[C@H](CCCCN)C(=O)N2CCN(c3ccncc3)CC2)CC1
6,226,COc1ccccc1N1CCN(C(=O)N[C@@H](Cc2cc(Br)c(O)c(Br)c2)C(=O)N[C@H](CCCCN)C(=O)N2CCN(c3ccncc3)CC2)CC1
7,200,COc1cccc(CCNC(=O)N[C@@H](Cc2cc(Br)c(O)c(Br)c2)C(=O)N[C@H](CCCCN)C(=O)N2CCN(c3ccncc3)CC2)c1
8,44,NCCCC[C@@H](NC(=O)[C@H](Cc1cc(Br)c(O)c(Br)c1)NC(=O)N1CCC(n2c(=O)oc3ccccc32)CC1)C(=O)N1CCN(c2ccncc2)CC1
9,0.2,NCCCC[C@@H](NC(=O)[C@H](Cc1cc(Br)c(O)c(Br)c1)NC(=O)N1CCC(n2c(O)nc3ccccc32)CC1)C(=O)N1CCN(c2ccncc2)CC1
10,0.05,NCCCC[C@@H](NC(=O)[C@H](Cc1cc(Br)c(O)c(Br)c1)NC(=O)N1CCC(n2cc(-c3ccccc3)[nH]c2=O)CC1)C(=O)N1CCN(c2ccncc2)CC1

# Molecular target: T1, Calcitonin gene-related peptide type 1 receptor
# Assay: Antagonistic activity against calcitonin gene related peptide receptor determined by measuring the formation of cyclic AMP in SK-N-MC cells
# Type: functional, cell-based
# Conditions: read-out: pA2 (converted)
row,Kb [nM],SMILES
1,10,NCCCC[C@@H](NC(=O)[C@H](Cc1cc(Br)c(O)c(Br)c1)NC(=O)N1CCC(n2c(=O)oc3ccccc32)CC1)C(=O)N1CCN(c2ccncc2)CC1
2,126,COc1cccc(CCNC(=O)N[C@@H](Cc2cc(Br)c(O)c(Br)c2)C(=O)N[C@H](CCCCN)C(=O)N2CCN(c3ccncc3)CC2)c1
3,0.0794,NCCCC[C@@H](NC(=O)[C@H](Cc1cc(Br)c(O)c(Br)c1)NC(=O)N1CCC(n2c(O)nc3ccccc32)CC1)C(=O)N1CCN(c2ccncc2)CC1

row,SMILES,Kb [nM]
1,NCCCC[C@@H](NC(=O)[C@H](Cc1cc(Br)c(O)c(Br)c1)NC(=O)N1CCC(N(C(N)=O)c2ccccc2)CC1)C(=O)N1CCN(c2ccncc2)CC1,0.794

# Molecular target: Calcitonin gene-related peptide type 1 receptor (Rattus norvegicus, UniProt Q63118)
# Assay: Affinity against calcitonin gene related peptide receptor (1 uM) in rat spleen using [125I]CGRP as radioligand after 180 minutes of incubation at pH 7.40
# Type: tissue-based
# Conditions: not given
# Outline: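 Membrane homogenates of marmoset or rat spleen, diluted 1:10 in assay buffer (50 mM Tris, 150 mM NaCl, 5 mM MgCl2, 1 mM EDTA, pH 7.40). Incubated 180 min at ambient temperature with 50 pM 125I-CGRP and increasing test concentrations, then filtered on PEI-treated GF/B filters and gamma counted. Nonspecific binding defined with 1 μM human α-CGRP. IC50 from one-site nonlinear regression.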
# Chain of Calcitonin gene-related peptide type 1 receptor (Rattus norvegicus, UniProt Q63118) (Q63118 whole entry): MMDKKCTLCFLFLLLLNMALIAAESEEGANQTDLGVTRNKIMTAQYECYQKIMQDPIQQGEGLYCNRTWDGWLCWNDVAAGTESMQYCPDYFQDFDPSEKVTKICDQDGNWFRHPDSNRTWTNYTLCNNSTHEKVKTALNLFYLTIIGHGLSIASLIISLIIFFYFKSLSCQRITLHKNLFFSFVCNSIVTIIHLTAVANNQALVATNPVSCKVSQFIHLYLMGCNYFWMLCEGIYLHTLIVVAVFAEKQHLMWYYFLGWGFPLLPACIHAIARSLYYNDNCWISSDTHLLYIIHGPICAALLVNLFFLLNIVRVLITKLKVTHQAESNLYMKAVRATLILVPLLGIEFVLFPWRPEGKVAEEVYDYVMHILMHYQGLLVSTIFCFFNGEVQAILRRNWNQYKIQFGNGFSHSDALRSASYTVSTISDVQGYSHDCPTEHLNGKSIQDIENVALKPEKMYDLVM
row,IC50 [nM],SMILES
1,70500,COc1cccc(CCNC(=O)N[C@@H](Cc2cc(Br)c(O)c(Br)c2)C(=O)N[C@H](CCCCN)C(=O)N2CCN(c3ccncc3)CC2)c1
2,6.4,NCCCC[C@@H](NC(=O)[C@H](Cc1cc(Br)c(O)c(Br)c1)NC(=O)N1CCC(N2Cc3ccccc3NC2=O)CC1)C(=O)N1CCN(c2ccncc2)CC1
3,56.7,NCCCC[C@@H](NC(=O)[C@H](Cc1cc(Br)c(O)c(Br)c1)NC(=O)N1CCC(n2c(O)nc3ccccc32)CC1)C(=O)N1CCN(c2ccncc2)CC1
